Reference: ChEMBL document CHEMBL1127856, “Synthesis and structure-activity studies on acidic amino acids and related diacids as NMDA receptor ligands” (J Med Chem, 1994)

Legend:
[1] = target: T1, Glutamate receptor ionotropic, AMPA (Rattus norvegicus, UniProt P19490+P19491+P19492+P19493); test: Tested in vitro for the concentration required to inhibit [3H]AMPA radioligand at EAA receptor sites in rat cortical membranes; format: cell membranes
How it was run: (§1)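 Radioligand displacement ([3H]AMPA or [3H]CPP) in rat cortical membranes prepared by the Ransom and Stec method.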

Glutamate NMDA receptor [2] = test: Tested in vitro for the concentration required to inhibit [3H]CPP radioligand at EAA receptor sites in rat cortical membranes; format: cell membranes; how it was run: as §1
Rattus norvegicus [3] = species on record: Rattus norvegicus; test: Effective concentration in vitro as electropharmacological activity in the rat cortical wedge preparation; format: functional
How it was run: (§2)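 Rat brain wedges (500 μm) containing cerebral cortex and corpus callosum, separated by a grease gap. The cortex side is perfused with Mg2+-free oxygenated Krebs buffer containing the compounds, and the callosum side with Mg2+- and Ca2+-free Krebs. DC potentials are recorded via Ag/AgCl electrodes. Agonists for antagonism: NMDA 10 μM, AMPA 5 μM, kainic acid 10 μM. Dose–response curves come from single experiments, each repeated at least twice.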

Glutamate NMDA receptor [4] = test: Stimulation of [3H]-MK-801 binding to EAA receptor sites in rat cortical membranes
[5] = target: T1, Glutamate receptor ionotropic, AMPA; test: Tested in vitro for the concentration required to inhibit [3H]AMPA radioligand at AMPA receptor sites in rat cortical membranes; format: cell membranes
[6] = target: Glutamate receptor ionotropic, NMDA 2C (Rattus norvegicus) (UniProt Q00961); test: pKa was determined; format: functional
Glutamate receptor ionotropic, NMDA 2C (Rattus norvegicus), sequence (Q00961 20-1237 limits assumed): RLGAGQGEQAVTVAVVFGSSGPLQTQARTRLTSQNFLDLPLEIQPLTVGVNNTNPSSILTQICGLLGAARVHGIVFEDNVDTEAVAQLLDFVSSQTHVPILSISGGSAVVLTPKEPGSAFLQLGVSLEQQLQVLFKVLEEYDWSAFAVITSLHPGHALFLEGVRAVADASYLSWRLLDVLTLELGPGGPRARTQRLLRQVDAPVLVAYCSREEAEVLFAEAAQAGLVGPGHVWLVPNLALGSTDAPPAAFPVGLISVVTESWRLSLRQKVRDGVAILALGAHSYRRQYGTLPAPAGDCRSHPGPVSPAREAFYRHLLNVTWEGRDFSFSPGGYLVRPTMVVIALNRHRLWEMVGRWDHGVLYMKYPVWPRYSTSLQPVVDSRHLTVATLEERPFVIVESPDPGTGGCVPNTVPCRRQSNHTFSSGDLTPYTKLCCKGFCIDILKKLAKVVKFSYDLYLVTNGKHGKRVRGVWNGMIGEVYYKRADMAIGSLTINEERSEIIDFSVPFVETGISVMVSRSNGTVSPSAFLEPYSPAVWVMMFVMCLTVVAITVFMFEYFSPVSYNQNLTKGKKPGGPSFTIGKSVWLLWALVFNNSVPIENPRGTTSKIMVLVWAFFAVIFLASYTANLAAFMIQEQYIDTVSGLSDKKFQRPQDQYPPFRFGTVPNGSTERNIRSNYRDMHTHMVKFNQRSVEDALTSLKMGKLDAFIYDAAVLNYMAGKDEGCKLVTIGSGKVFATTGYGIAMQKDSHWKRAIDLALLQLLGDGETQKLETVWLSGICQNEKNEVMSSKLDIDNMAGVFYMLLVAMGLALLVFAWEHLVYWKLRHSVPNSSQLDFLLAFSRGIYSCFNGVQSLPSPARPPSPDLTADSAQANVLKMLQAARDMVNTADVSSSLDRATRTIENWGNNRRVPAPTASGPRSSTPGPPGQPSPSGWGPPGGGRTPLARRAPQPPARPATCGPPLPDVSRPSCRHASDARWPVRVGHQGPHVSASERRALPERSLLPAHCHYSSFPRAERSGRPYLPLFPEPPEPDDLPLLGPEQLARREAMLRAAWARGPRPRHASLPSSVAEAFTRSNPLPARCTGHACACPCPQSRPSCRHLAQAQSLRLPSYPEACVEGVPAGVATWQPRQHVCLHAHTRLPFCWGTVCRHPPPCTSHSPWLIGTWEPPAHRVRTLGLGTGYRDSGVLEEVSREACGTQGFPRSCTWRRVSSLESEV

[7] = target: Glutamate receptor ionotropic, AMPA (Rattus norvegicus) (UniProt P19491+P19492+P19493+P19490); test: Inhibition of [3H]AMPA radioligand at EAA receptor sites in rat cortical membranes at 100 uM concentration; format: cell membranes; conditions: Membrane; how it was run: as §1
[8] = target: Glutamate NMDA receptor (Rattus norvegicus) (UniProt P35439+Q00959+Q00960+Q00961+Q62645+Q8VHN2+Q9R1M7); test: Inhibition of [3H]CPP radioligand at EAA receptor sites in rat cortical membranes at 100 uM concentration; format: cell membranes; conditions: Membrane; how it was run: as §1
Rattus norvegicus [9] = species on record: Rattus norvegicus; test: Effective concentration in vitro as electropharmacological activity in the rat cortical wedge preparation; antagonist; format: functional; how it was run: as §2

Structure (SMILES) | IC50 [1] [µM] | IC50 (Glutamate NMDA receptor [2]) [µM] | EC50 (Rattus norvegicus [3]) [µM] | EC50 (Glutamate NMDA receptor [4]) [µM] | IC50 [5] [µM] | pKa [6] | inhibition [7] [%] | inhibition [8] [%] | EC50 (Rattus norvegicus [9])
COC(C(=O)O)c1c(O)noc1C (configuration not stated) | > 100 | > 100 | > 5000 | > 100 |  |  |  |  | 
CC(C)(C)c1onc(O)c1CC(N)C(=O)O (configuration not stated) |  | > 100 | 48 | > 100 |  |  |  |  | 
Cc1o[nH]c(=O)c1C(N)C(=O)O (configuration not stated) | > 100 |  | 4.3 | 0.45 |  |  |  |  | 
CSC(C(=O)O)c1c(O)noc1C (configuration not stated) | > 100 | > 100 | > 5000 | > 100 |  |  |  |  | 
CNC(C(=O)O)c1c(C)o[nH]c1=O (configuration not stated) | > 100 | 18.3 | 70 | 50 |  |  |  |  | 
O=C(O)c1cccnc1C(=O)O [QUINOLINIC ACID] | > 100 | > 100 | 1500 |  |  | < 2 |  |  | 
NC1(C(=O)O)CCCCc2onc(O)c21 (configuration not stated) | > 100 | > 100 | 2500 | > 100 |  |  |  |  | 

The next lines start with the values.

IC50 [1] [µM] | IC50 (Glutamate NMDA receptor [2]) [µM] | EC50 (Rattus norvegicus [3]) [µM] | EC50 (Glutamate NMDA receptor [4]) [µM] | IC50 [5] [µM] | pKa [6] | inhibition [7] [%] | inhibition [8] [%] | EC50 (Rattus norvegicus [9]) | Structure (SMILES)
 |  | 13 | > 100 | 0.03 |  |  |  |  | NC(Cc1c(O)noc1CBr)C(=O)O (configuration not stated)
> 100 |  | 8 | 5 |  |  |  |  |  | NC(C(=O)O)c1c(O)noc1CO (configuration not stated)
0.4 | > 100 | 110 | > 100 |  |  |  |  |  | NC(Cc1c(O)noc1CO)C(=O)O (configuration not stated)
> 100 | > 100 |  | > 100 |  |  | 8 | 25 | Antagonist | CC(C)(C)c1onc(O)c1C(N)C(=O)O (configuration not stated)
